Data reported in ChEMBL document CHEMBL1781938, “New 3-, 8-disubstituted pyrazolo[5,1-c][1,2,4]benzotriazines useful for studying the interaction with the HBp-3 area (hydrogen bond point area) in the benzodiazepine site on the γ-aminobutyric acid type A (GABAA) receptor” (Bioorg Med Chem, 2011).
pKi: −log10 of the molar value.

What was measured:
[1] = Displacement of [3H]Ro151788 from bovine GABA-A receptor; set-up: species or system Bos taurus
Method in brief: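 Competition binding against [3H]flumazenil (Ro 15-1788) at the benzodiazepine site, using bovine cerebral cortex membranes diluted in 50 mM Tris–citrate pH 7.4. Protein was measured by the Lowry method. Each compound was run at six or more concentrations. Ki was derived only for compounds giving more than 80% inhibition of specific binding at 10 µM.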

[2] = species: Bos taurus; assay: Displacement of [3H]Ro151788 from bovine GABA-A receptor at 10 uM
Method in brief: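 Bovine cerebral cortex membranes diluted in 50 mM Tris–citrate buffer pH 7.4, with protein measured by Lowry. Specific binding of [3H]flumazenil (Ro 15-1788) was read as percent inhibition with test compound at a fixed 10 µM. Compounds inhibiting by more than 80% went on to Ki determination.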

| SMILES | pKi [1] | Activity [2] [%] |
| --- | --- | --- |
| COc1ccc(-c2ccc3c(c2)n2ncc(C(=O)c4ccco4)c2n[n+]3[O-])cc1 | 6.62 | > 80 |
| [O-][n+]1nc2c(-c3ccco3)cnn2c2cc(-c3ccsc3)ccc21 | 7.57 | > 80 |
| O=C(c1ccco1)c1cnn2c1n[n+]([O-])c1ccc(-c3ccco3)cc12 | 6.07 | > 80 |
| [O-][n+]1nc2c(-c3ccsc3)cnn2c2cc(-c3ccccc3)ccc21 | 6.19 | > 80 |
| COc1ccc(-c2ccc3c(c2)n2ncc(I)c2n[n+]3[O-])cc1 | 6.62 | > 80 |
| [O-][n+]1nc2c(-c3ccsc3)cnn2c2cc(-c3ccco3)ccc21 | 6.68 | > 80 |
| [O-][n+]1nc2c(-c3ccsc3)cnn2c2cc(-c3ccsc3)ccc21 | 6.45 | > 80 |
| COc1ccc(-c2ccc3c(c2)n2ncc(-c4ccsc4)c2n[n+]3[O-])cc1 | 6.09 | > 80 |
| [O-][n+]1nc2c(-c3ccsc3)cnn2c2cc(-c3cccs3)ccc21 | 6.43 | > 80 |
| CC(C)(C)OC(=O)n1cccc1-c1ccc2c(c1)n1ncc(C(=O)OCc3cccs3)c1n[n+]2[O-] | 6.40 | > 80 |
| O=C(OCc1cccs1)c1cnn2c1n[n+]([O-])c1ccc(-c3ccco3)cc12 | 7.26 | > 80 |
| COc1ccc(-c2ccc3c(c2)n2ncc(C(=O)OCc4cccs4)c2n[n+]3[O-])cc1 | 7.53 | > 80 |

Results, then the compound that gave them:

| pKi [1] | Activity [2] [%] | SMILES |
| --- | --- | --- |
| 6.72 | > 80 | [O-][n+]1nc2c(I)cnn2c2cc(-c3ccco3)ccc21 |
| 7.32 | > 80 | [O-][n+]1nc2c(-c3ccc[nH]3)cnn2c2cc(-c3ccsc3)ccc21 |
| 6.52 | > 80 | COc1ccccc1-c1ccc2c(c1)n1ncc(I)c1n[n+]2[O-] |
| 7.60 | > 80 | [O-][n+]1nc2c(I)cnn2c2cc(-c3ccc[nH]3)ccc21 |
| 5.61 | > 80 | [O-][n+]1nc2c(I)cnn2c2cc(-c3ccccc3O)ccc21 |
| 7.25 | > 80 | [O-][n+]1nc2c(I)cnn2c2cc(-c3ccsc3)ccc21 |
| 5.62 | > 80 | [O-][n+]1nc2c(I)cnn2c2cc(-c3ccncc3)ccc21 |
| 7.83 | > 80 | COC(=O)c1cnn2c1n[n+]([O-])c1ccc(-c3ccc[nH]3)cc12 |
| 6.69 | > 80 | [O-][n+]1nc2c(I)cnn2c2cc(-c3cccs3)ccc21 |
| 7.20 | > 80 | O=C(c1ccco1)c1cnn2c1n[n+]([O-])c1ccc(-c3ccc[nH]3)cc12 |
| 7.71 | > 80 | [O-][n+]1nc2c(-c3ccsc3)cnn2c2cc(-c3ccc[nH]3)ccc21 |
